From ChEMBL document CHEMBL1140911, “Semisynthesis, biological activity, and molecular modeling studies of C-ring-modified camptothecins” (J Med Chem, 2009)
Structures can show the parent of a compound that is named as a salt. Calls of active or inactive are those of the source. No cut-off for these calls is given here.

Experiments:
NCI-H460 = assay: Antiproliferative activity against human NCI-H460 cells after short term exposure for 1 hr measured after 72 hrs in drug-free medium; assay type: functional, cell-based
Procedure, shortened: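 NCI-H460 human NSCLC cells grown in RPMI 1640 with 10% FCS. IC50 is the concentration giving 50% decrease in cell growth relative to untreated control.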

[1] = target: T1, DNA topoisomerase 1 (Homo sapiens) (UniProt P11387); assay: Induction of human recombinant topoisomerase 1-mediated SV40 DNA cleavage at 1 to 50 uM after 30 mins by PAGE
T1 sequence (whole entry): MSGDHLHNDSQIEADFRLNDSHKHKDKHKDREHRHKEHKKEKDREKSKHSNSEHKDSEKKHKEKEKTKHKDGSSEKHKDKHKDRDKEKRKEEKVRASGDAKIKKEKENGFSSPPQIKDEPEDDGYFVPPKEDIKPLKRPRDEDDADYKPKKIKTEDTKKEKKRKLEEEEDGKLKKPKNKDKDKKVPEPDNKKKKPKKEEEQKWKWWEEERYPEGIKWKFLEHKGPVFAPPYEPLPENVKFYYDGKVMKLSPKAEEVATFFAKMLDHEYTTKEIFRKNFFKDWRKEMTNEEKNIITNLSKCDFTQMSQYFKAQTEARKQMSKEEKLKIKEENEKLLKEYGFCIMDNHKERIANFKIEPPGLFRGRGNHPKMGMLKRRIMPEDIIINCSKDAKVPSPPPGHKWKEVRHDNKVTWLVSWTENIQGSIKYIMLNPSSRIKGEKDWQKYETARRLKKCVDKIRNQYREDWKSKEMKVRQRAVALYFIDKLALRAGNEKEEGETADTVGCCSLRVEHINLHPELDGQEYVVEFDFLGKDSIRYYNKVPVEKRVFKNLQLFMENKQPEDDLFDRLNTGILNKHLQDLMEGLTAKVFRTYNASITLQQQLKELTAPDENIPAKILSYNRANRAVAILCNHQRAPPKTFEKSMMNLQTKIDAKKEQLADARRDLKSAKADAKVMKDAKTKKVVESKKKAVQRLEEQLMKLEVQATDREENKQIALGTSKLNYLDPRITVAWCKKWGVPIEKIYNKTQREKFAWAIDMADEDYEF
Procedure, shortened: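 Substrate was a gel-purified 751-bp BamHI-EcoRI SV40 DNA fragment, uniquely 3′-end labeled (20 000 cpm/sample). It was reacted with full-length human recombinant topo I and drug at 1, 10 and 50 µM in 10 mM Tris-HCl pH 7.6, 150 mM KCl, 5 mM MgCl2, 15 µg/mL BSA, 0.1 mM DTT, 30 min at 37 °C. Stopped with 0.5% SDS/0.3 mg/mL proteinase K, 45 min, 42 °C. Run on denaturing 8% polyacrylamide gel and quantified by phosphorimaging. Band intensity was compared with SN38 reference.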

CC[C@@]1(O)C(=O)OCc2c1cc1n(c2=O)[C@@H](N=[N+]=[N-])c2cc3ccccc3nc2-1
IC50 (NCI-H460): 11.5 µM

CC[C@@]1(O)C(=O)OCc2c1cc1n(c2=O)[C@@H](N(NC(=O)OCc2ccccc2)C(=O)OCc2ccccc2)c2cc3ccccc3nc2-1
IC50 (NCI-H460): 85 µM

CC[C@@]1(O)C(=O)OCc2c1cc1c3nc4ccccc4cc3c3nnc2n13
IC50 (NCI-H460): 10.6 µM
Activity [1]: Active

CC[C@@]1(O)C(=O)OCc2c1cc1n(c2=O)[C@@H](F)c2cc3ccccc3nc2-1
IC50 (NCI-H460): 56 µM
Activity [1]: Active

CC[C@@]1(O)C(=O)OCc2c1cc1n(c2=O)C(N)c2cc3ccccc3nc2-1 (stereo not given in full)
IC50 (NCI-H460): 30 µM
Activity [1]: Active

CC[C@@]1(O)C(=O)OCc2c1cc1n(c2=O)C(C)c2cc3ccccc3nc2-1 (mixture of isomers)
IC50 (NCI-H460): 5.9 µM
Activity [1]: Active

CC[C@@]1(O)C(=O)OCc2c1cc1n(c2=O)[C@H](N(NC(=O)OCc2ccccc2)C(=O)OCc2ccccc2)c2cc3ccccc3nc2-1
IC50 (NCI-H460): 60 µM

CC[C@@]1(O)C(=O)OCc2c1cc1n(c2=O)[C@H](N=[N+]=[N-])c2cc3ccccc3nc2-1
IC50 (NCI-H460): 6.7 µM
Activity [1]: Active

CC[C@@]1(O)C(=O)OCc2c1cc1n(c2=O)[C@H](N(NC(=O)OC(C)(C)C)C(=O)OC(C)(C)C)c2cc3ccccc3nc2-1
IC50 (NCI-H460): 77 µM
Activity [1]: Active

CC[C@@]1(O)C(=O)OCc2c1cc1n(c2=O)[C@H](F)c2cc3ccccc3nc2-1
IC50 (NCI-H460): 56 µM
Activity [1]: Active

CC[C@@]1(O)C(=O)OCc2c1cc1n(c2=O)[C@@H](N(NC(=O)OC(C)(C)C)C(=O)OC(C)(C)C)c2cc3ccccc3nc2-1
IC50 (NCI-H460): > 173 µM

CC[C@@]1(O)C(=O)OCc2c1cc1n(c2=O)Cc2cc3c(CN(C)C)c(O)ccc3nc2-1 [TOPOTECAN HYDROCHLORIDE]
IC50 (NCI-H460): 0.61 µM

CCc1c2c(nc3ccc(O)cc13)-c1cc3c(c(=O)n1C2)COC(=O)[C@]3(O)CC [7-ETHYL-10-HYDROXYCAMPTOTHECIN]
IC50 (NCI-H460): 0.13 µM
Activity [1]: Active

CC[C@@]1(O)C(=O)OCc2c1cc1n(c2=O)C(CCCO)c2cc3ccccc3nc2-1 (mixture of isomers)
IC50 (NCI-H460): 16 µM

CC[C@@]1(O)C(=O)OCc2c1cc1n(c2=O)C(N=[N+]=[N-])(N=[N+]=[N-])c2cc3ccccc3nc2-1 (stereo not given in full)
IC50 (NCI-H460): 9.3 µM

CC[C@@]1(O)C(=O)OCC2=C1C=C1c3nc4ccccc4cc3C3NN=C2N13 (mixture of isomers)
IC50 (NCI-H460): 46.8 µM
Activity [1]: Active
